Test results reported in ChEMBL document CHEMBL5653631, “A Potent and Selective ULK1 Inhibitor Suppresses Autophagy and Sensitizes Cancer Cells to Nutrient Stress” (iScience, 2018).
Each block holds one compound with its values, some of them ahead of it.

Assays:
[1] = biological target: Serine/threonine-protein kinase pim-3 (Homo sapiens) (UniProt Q86V86); experiment: Inhibition of human recombinant PIM3 at 500 nM in presence of ATP by radiometric assay relative to control
[2] = biological target: Protein kinase C delta type (Homo sapiens) (UniProt Q05655); experiment: Inhibition of human recombinant PKCd at 500 nM in presence of ATP by radiometric assay relative to control
[3] = biological target: Mitogen-activated protein kinase kinase kinase 10 (Homo sapiens) (UniProt Q02779); experiment: Inhibition of human recombinant MLK2 at 500 nM in presence of ATP by radiometric assay relative to control
[4] = biological target: Phosphorylase b kinase gamma catalytic chain, skeletal muscle/heart isoform (Homo sapiens) (UniProt Q16816); experiment: Inhibition of human recombinant PHKg1 at 500 nM related to control ULK1
[5] = biological target: T1, Serine/threonine-protein kinase D3 (Homo sapiens) (UniProt O94806); experiment: Inhibition of human recombinant PKD3 at 500 nM in presence of ATP by radiometric assay relative to control
T1 sequence (whole entry): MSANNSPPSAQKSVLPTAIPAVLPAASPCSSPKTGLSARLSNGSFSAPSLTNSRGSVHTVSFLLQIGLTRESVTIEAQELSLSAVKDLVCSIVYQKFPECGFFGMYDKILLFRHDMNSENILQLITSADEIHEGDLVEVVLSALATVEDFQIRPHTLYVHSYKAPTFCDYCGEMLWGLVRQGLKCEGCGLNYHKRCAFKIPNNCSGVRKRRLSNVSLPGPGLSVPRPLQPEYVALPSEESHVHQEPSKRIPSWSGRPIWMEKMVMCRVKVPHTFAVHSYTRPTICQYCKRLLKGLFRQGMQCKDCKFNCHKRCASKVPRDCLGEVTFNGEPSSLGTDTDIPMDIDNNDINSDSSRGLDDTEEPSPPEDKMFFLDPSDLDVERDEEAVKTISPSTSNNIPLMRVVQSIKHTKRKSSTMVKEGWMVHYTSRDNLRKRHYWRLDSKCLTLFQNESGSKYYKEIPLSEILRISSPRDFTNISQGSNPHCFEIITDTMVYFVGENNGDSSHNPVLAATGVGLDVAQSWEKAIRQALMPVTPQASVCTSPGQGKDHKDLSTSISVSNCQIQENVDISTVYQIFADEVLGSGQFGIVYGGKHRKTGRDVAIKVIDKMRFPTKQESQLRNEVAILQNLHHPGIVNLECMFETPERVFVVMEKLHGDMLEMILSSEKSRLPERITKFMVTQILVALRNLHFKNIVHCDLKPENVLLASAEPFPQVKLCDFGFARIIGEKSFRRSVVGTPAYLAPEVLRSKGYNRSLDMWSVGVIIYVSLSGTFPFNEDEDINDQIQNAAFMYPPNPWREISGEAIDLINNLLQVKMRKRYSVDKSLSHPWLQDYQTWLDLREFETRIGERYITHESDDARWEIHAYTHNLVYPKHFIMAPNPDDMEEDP

[6] = biological target: Tyrosine-protein kinase Tec (Homo sapiens) (UniProt P42680); experiment: Inhibition of human recombinant TEC at 40 nM in presence of ATP by radiometric assay relative to control
[7] = biological target: SRSF protein kinase 1 (Homo sapiens) (UniProt Q96SB4); experiment: Inhibition of human recombinant SRPK1 at 40 nM related to control ULK1
[8] = biological target: Serine/threonine-protein kinase Nek6 (Homo sapiens) (UniProt Q9HC98); experiment: Inhibition of human recombinant NEK6 at 40 nM in presence of ATP by radiometric assay relative to control
[9] = biological target: Mitogen-activated protein kinase kinase kinase 10 (Homo sapiens) (UniProt Q02779); experiment: Inhibition of human recombinant MLK2 at 40 nM in presence of ATP by radiometric assay relative to control
[10] = biological target: SRSF protein kinase 2 (Homo sapiens) (UniProt P78362); experiment: Inhibition of human recombinant SRPK2 at 15 nM in presence of ATP by radiometric assay relative to control
[11] = biological target: Mitogen-activated protein kinase 10 (Homo sapiens) (UniProt P53779); experiment: Inhibition of human recombinant JNK3 at 15 nM in presence of ATP by radiometric assay relative to control
[12] = biological target: 5'-AMP-activated protein kinase catalytic subunit alpha-2 (Homo sapiens) (UniProt P54646); experiment: Inhibition of human recombinant AMPKa2 at 15 nM related to control ULK1
Summary of the method: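 Panel of 327 recombinant human kinases, each assayed in vitro by radiometric activity assay in duplicate at a single inhibitor concentration per compound, chosen with reference to its ULK1 inhibition. Activity remaining was expressed as percent of vehicle control, and percent inhibition was calculated as 100 minus percent activity remaining.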

[13] = biological target: T2, Serine/threonine-protein kinase ICK (Homo sapiens) (UniProt Q9UPZ9); experiment: Inhibition of human recombinant ICK at 15 nM related to control ULK1
T2 sequence (whole entry): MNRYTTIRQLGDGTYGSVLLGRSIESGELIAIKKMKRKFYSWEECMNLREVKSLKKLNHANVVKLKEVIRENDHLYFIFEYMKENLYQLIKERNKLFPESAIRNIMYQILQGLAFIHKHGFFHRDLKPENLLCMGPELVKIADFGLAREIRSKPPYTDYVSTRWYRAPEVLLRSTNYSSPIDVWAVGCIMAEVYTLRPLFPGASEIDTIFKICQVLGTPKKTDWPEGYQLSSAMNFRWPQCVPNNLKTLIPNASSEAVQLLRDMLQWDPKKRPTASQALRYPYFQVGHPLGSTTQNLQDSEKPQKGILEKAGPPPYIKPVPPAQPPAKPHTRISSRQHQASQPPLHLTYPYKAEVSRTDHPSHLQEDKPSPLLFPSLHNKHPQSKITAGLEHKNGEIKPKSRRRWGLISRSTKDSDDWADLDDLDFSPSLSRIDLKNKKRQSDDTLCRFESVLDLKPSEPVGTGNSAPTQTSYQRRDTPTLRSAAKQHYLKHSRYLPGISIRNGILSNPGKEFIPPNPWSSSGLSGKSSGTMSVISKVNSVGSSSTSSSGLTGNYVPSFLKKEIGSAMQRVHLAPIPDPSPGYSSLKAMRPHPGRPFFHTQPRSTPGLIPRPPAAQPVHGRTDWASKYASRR

[14] = biological target: T3, Testis-specific serine/threonine-protein kinase 4 (Homo sapiens) (UniProt Q6SA08); experiment: Inhibition of human recombinant TSSK4 at 15 nM related to control ULK1
T3 sequence (whole entry): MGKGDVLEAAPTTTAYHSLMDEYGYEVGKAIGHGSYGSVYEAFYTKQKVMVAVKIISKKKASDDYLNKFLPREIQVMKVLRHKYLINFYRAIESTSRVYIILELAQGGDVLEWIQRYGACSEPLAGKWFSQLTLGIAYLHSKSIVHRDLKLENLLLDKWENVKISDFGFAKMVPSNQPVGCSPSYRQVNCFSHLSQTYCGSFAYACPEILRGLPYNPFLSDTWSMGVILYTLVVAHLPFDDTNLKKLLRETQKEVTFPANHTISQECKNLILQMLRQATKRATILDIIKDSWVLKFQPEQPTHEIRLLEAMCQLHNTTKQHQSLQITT

Mitogen-activated protein kinase kinase kinase 10 (Homo sapiens), sequence (Q02779 whole entry, looked up, canonical isoform): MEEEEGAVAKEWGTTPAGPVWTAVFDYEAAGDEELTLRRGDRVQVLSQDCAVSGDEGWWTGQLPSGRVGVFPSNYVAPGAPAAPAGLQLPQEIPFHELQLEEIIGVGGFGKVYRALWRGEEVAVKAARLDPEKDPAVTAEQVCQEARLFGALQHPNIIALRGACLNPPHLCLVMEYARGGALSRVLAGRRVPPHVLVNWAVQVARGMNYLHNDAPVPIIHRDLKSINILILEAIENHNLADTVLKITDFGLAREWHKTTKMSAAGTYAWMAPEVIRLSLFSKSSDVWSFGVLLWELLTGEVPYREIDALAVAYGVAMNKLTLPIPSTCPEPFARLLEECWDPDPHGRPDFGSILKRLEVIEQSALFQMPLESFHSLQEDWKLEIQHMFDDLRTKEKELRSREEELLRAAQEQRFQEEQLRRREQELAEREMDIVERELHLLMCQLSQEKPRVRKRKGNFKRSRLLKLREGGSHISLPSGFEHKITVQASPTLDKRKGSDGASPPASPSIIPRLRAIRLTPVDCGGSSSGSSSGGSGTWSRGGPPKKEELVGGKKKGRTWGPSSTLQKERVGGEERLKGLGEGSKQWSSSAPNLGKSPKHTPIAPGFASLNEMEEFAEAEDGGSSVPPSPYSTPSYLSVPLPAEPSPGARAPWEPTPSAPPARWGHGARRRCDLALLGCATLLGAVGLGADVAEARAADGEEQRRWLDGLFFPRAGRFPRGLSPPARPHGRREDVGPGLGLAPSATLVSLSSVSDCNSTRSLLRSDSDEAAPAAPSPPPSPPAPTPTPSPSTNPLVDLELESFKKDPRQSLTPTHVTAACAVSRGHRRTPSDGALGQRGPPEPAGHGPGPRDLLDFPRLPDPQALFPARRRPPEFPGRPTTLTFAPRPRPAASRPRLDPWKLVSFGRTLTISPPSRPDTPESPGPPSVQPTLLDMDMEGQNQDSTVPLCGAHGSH
Tyrosine-protein kinase Tec (Homo sapiens), sequence (P42680 whole entry, looked up): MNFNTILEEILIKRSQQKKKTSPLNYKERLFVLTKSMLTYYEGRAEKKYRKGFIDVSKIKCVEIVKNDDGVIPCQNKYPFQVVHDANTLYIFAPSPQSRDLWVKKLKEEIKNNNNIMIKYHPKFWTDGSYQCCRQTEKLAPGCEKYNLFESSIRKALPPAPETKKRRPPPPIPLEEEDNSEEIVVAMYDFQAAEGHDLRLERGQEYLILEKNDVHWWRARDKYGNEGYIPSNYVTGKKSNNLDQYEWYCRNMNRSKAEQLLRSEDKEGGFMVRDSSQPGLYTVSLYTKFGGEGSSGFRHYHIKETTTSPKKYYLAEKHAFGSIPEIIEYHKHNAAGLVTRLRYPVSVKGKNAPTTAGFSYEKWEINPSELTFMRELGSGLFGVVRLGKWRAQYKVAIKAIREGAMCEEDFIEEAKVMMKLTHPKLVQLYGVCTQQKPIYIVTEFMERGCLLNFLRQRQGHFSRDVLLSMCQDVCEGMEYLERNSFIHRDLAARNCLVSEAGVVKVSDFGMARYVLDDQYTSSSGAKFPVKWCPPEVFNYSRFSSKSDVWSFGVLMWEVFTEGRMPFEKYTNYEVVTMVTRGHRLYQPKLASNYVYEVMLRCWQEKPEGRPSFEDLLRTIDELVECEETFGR
Protein kinase C delta type (Homo sapiens), sequence (Q05655 whole entry, looked up): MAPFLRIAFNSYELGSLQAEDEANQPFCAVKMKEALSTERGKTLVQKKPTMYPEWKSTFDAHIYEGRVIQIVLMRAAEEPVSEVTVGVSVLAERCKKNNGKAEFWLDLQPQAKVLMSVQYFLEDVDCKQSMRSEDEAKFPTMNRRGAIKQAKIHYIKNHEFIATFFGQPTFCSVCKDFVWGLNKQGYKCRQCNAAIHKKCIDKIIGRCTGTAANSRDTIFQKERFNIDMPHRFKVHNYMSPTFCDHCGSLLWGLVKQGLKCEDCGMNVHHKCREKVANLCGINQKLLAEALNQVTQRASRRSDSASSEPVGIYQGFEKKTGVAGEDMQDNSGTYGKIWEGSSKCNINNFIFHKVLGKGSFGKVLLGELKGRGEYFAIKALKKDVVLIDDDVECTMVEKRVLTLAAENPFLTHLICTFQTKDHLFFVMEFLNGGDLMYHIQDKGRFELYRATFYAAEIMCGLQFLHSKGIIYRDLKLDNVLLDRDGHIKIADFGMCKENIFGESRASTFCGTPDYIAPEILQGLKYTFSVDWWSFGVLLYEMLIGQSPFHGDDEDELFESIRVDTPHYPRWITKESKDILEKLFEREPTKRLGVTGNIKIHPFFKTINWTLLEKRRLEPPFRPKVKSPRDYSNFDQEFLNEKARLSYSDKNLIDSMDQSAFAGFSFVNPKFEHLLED
Mitogen-activated protein kinase 10 (Homo sapiens), sequence (P53779 whole entry): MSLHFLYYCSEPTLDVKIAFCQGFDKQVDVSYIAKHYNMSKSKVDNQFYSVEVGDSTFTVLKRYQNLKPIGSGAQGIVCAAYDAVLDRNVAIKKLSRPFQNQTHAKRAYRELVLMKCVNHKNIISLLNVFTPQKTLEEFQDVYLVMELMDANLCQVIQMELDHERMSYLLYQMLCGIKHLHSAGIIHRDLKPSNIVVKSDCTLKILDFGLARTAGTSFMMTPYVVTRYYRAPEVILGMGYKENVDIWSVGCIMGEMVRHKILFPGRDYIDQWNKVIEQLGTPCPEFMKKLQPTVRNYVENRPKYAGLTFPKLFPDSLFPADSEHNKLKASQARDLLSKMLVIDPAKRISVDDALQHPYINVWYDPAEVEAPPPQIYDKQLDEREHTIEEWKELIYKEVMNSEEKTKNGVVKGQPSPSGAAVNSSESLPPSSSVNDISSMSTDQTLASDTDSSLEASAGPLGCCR
SRSF protein kinase 2 (Homo sapiens), sequence (P78362 whole entry, looked up): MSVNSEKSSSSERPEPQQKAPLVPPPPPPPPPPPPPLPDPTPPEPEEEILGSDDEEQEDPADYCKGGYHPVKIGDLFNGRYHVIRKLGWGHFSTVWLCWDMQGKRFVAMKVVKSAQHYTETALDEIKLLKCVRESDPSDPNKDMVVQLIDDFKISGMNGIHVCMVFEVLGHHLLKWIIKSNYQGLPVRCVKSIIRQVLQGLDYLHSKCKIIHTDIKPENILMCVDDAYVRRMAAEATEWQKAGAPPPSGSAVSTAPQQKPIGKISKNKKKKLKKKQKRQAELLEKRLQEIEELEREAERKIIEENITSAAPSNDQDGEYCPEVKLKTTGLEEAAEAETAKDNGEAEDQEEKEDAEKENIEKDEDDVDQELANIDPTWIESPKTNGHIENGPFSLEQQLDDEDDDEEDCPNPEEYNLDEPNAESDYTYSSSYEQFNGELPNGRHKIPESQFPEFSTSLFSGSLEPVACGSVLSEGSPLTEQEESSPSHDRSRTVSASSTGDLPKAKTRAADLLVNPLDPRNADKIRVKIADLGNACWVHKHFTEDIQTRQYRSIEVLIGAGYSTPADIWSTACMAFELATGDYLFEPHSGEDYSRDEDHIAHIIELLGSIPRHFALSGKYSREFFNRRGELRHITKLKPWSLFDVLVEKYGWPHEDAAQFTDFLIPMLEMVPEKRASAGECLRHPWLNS
Phosphorylase b kinase gamma catalytic chain, skeletal muscle/heart isoform (Homo sapiens), sequence (Q16816 whole entry, looked up, canonical isoform): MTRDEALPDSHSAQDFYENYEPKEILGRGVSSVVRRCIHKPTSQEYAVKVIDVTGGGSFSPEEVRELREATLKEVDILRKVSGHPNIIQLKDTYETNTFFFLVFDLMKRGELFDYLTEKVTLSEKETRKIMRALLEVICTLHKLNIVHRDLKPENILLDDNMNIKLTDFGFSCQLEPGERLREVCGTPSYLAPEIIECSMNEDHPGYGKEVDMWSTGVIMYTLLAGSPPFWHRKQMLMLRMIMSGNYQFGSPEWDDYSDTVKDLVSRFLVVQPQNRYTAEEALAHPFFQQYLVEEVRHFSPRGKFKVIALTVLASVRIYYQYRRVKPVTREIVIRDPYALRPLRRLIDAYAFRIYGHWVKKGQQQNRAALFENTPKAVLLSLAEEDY
5'-AMP-activated protein kinase catalytic subunit alpha-2 (Homo sapiens), sequence (P54646 whole entry, looked up): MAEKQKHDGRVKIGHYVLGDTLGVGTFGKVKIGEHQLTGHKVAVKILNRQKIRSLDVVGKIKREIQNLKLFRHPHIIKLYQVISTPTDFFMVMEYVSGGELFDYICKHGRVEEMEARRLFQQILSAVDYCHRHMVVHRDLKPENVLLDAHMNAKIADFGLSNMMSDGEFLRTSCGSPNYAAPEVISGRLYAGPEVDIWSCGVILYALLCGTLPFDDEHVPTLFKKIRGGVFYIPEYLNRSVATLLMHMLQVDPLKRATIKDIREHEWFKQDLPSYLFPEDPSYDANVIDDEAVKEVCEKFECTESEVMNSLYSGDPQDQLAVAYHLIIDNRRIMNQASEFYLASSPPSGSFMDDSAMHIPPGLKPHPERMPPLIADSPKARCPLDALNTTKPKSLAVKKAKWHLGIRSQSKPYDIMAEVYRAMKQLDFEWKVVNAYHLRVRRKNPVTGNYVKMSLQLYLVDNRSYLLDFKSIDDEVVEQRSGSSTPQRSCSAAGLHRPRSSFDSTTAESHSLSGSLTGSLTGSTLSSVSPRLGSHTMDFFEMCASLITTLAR
Serine/threonine-protein kinase Nek6 (Homo sapiens), sequence (Q9HC98 whole entry): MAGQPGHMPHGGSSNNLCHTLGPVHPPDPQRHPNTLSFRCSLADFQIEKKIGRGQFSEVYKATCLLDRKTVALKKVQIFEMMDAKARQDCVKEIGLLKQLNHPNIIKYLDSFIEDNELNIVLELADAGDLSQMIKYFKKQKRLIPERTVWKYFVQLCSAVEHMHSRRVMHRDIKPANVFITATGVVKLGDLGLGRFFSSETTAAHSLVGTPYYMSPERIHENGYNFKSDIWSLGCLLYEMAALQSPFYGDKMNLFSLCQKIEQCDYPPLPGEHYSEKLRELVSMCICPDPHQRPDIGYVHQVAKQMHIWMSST

- inhibition [1]: 0%
- inhibition [2]: 3%
- inhibition [3]: 70%
- fold change (FC) [4]: 0.31
- inhibition [5]: 0%
SMILES: CNC(=O)c1ccccc1Oc1nc(Nc2cc(OC)c(OC)c(OC)c2)ncc1Br

- inhibition [6]: 0%
- fold change (FC) [7]: 0.14
- inhibition [8]: 0%
- inhibition [9]: 0%
SMILES: O=C(N[C@@H](C1CC1)C(F)(F)F)c1cc(-c2cnn3cc(-c4ccc(F)cc4)cnc23)cs1

- inhibition [10]: 0%
- inhibition [11]: 7%
- fold change (FC) [12]: 0.94
- fold change (FC) [13]: 0
- fold change (FC) [14]: 0
SMILES: CC(C)[C@H](NC(=O)c1cc(-c2cnn3cc(-c4ccc(OCCN5CCCCC5)cc4)cnc23)cs1)C(F)(F)F
